Experimental data: ChEMBL document CHEMBL2401696, “Stereoselective synthesis and anti-proliferative effects on prostate cancer evaluation of 5-substituted-3,4-diphenylfuran-2-ones” (Eur J Med Chem, 2013)
pIC50: −log10 of the molar value. Active and inactive are the calls of the source. The calls are words filed in the database; no cut-off is given here.

What was measured:
PC-3 [1] = experiment: Antiproliferative activity against human PC3 cells after 72 hrs by MTT assay; format: functional, cell-based; details: PC-3, 72 h
Method in brief: (§1)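 Cells (PC3 and its PCDNA- and SKP2-transfected lines, DU145) grown in RPMI 1640 with 10% FBS; G418 added for transfected lines. Exponential cells seeded 1 × 10⁴/well, 24 h at 37 °C, then fresh medium with compounds at several concentrations for 72 h. MTT 1–3 h at 37 °C, dissolved in 4% HCl/96% isopropanol, absorbance 570 nm. Triplicate per concentration; IC50 from dose–response curves.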

PC-3 [2] = experiment: Antiproliferative activity against human PC3 cells expressing PCDNA after 72 hrs by MTT assay; format: functional, cell-based; details: PC-3, 72 h; method in brief: as §1
PC-3 [3] = experiment: Antiproliferative activity against human PC3 cells expressing SKP2 after 72 hrs by MTT assay; format: functional, cell-based; details: PC-3, 72 h; method in brief: as §1
[4] = molecular target: T1, Prostaglandin G/H synthase 1 (Ovis aries) (UniProt P05979); experiment: Inhibition of ovine COX-1 assessed as using arachidonic acid as substrate at 10 uM preincubated for 5 mins prior to substrate addition […] by enzyme immunoassay relative to control
T1 sequence (whole entry): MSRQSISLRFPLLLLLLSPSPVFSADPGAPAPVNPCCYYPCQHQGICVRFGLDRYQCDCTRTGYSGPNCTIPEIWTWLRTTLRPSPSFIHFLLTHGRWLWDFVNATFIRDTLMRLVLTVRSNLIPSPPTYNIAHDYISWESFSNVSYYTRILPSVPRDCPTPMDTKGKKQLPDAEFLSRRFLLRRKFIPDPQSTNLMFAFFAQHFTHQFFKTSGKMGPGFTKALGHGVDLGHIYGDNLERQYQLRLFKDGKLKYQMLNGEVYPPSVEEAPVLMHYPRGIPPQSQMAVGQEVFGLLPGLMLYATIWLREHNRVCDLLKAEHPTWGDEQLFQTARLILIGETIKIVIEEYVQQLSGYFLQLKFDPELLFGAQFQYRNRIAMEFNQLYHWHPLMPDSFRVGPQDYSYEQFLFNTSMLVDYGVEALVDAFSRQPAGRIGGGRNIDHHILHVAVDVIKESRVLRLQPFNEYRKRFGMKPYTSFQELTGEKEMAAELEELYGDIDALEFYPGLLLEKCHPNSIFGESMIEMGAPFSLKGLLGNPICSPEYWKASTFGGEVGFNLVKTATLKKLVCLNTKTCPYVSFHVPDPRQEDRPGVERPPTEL

[5] = molecular target: T2, Prostaglandin G/H synthase 2 (Ovis aries, UniProt P79208); experiment: Inhibition of ovine COX-2 assessed as using arachidonic acid as substrate preincubated for 5 mins prior to substrate addition measured […] by enzyme immunoassay
T2 sequence (P79208 whole entry): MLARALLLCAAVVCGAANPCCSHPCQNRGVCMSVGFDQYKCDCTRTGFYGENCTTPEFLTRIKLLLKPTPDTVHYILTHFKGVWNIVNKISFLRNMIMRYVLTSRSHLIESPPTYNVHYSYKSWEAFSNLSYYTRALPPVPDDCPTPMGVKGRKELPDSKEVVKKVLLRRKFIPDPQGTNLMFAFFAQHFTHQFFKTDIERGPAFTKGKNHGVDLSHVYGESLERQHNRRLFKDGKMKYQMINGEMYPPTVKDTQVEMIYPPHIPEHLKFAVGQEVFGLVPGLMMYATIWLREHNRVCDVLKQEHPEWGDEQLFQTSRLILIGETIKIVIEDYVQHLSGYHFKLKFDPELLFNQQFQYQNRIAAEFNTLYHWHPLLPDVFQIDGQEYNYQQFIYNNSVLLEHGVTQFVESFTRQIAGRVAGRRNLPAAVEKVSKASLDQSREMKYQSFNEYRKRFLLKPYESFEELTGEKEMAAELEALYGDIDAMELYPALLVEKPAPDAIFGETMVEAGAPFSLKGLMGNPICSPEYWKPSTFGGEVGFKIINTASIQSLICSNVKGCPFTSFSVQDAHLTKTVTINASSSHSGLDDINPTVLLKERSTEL

DU-145 [6] = experiment: Antiproliferative activity against human DU145 cells after 72 hrs by MTT assay; format: functional, cell-based; details: DU-145, 72 h; method in brief: as §1
[7] = molecular target: T3, Prostaglandin G/H synthase 2 (Ovis aries) (UniProt P79208); experiment: Inhibition of ovine COX-2 assessed as using arachidonic acid as substrate at 10 uM preincubated for 5 mins prior to substrate addition measured after 2 mins by enzyme immunoassay relative to control
T3 sequence (whole entry): T2 sequence (P79208 whole entry)

[8] = molecular target: T3, Prostaglandin G/H synthase 2 (Ovis aries); experiment: Inhibition of ovine COX-2 assessed as using arachidonic acid as substrate at 10 uM preincubated for 5 mins prior to substrate addition measured after 2 hrs by enzyme immunoassay relative to control; details: in the assay text read “after 2 mins” for “after 2 hrs”
Method in brief: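 Ovine COX-1 or COX-2 with heme in 0.1 M Tris-HCl pH 8.0, 5 mM EDTA, 2 mM phenol; compound (0.001–100 µM final, DMSO stocks) preincubated 5 min at 37 °C, then arachidonic acid added, stopped with 1 M HCl after 2 min. PGF2α (SnCl2 reduction) quantified by competitive EIA at 412 nm; % inhibition vs controls; mean of two determinations.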

[9] = molecular target: T4, Prostaglandin G/H synthase 1 (Ovis aries, UniProt P05979); experiment: Inhibition of ovine COX-1 assessed as using arachidonic acid as substrate preincubated for 5 mins prior to substrate addition […] by enzyme immunoassay
T4 sequence (P05979 whole entry): T1 sequence (whole entry)

DU-145 [10] = experiment: Induction of apoptosis in human DU145 cells assessed as formation of apoptotic bodies at 5 to 20 uM after 48 hrs by DAPI staining-based fluorescence microscopic analysis; format: functional, cell-based
Method in brief: (§2)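 DU145 seeded 2 × 10⁴ per 60-mm plate, 24 h, then treated 48 h; PBS-washed twice, fixed 3.7% paraformaldehyde 10 min at room temperature, DAPI-stained 10 min at room temperature; nuclei scored for chromatin condensation and apoptotic bodies.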

DU-145 [11] = experiment: Induction of apoptosis in human DU145 cells assessed as chromosomal condensation at 5 to 20 uM after 48 hrs by DAPI staining-based fluorescence microscopic analysis; format: functional, cell-based; method in brief: as §2
DU-145 [12] = experiment: Cell cycle arrest in human DU145 cells assessed as accumulation at G0/G1 phase after 12 hrs by propidium iodide staining-based flow cytometric analysis; format: functional
DU-145 [13] = experiment: Cell cycle arrest in human DU145 cells assessed as accumulation at G2/M phase at 20 uM after 12 hrs by propidium iodide staining-based flow cytometric analysis (reference value: 10.97%); format: functional
DU-145 [14] = experiment: Cell cycle arrest in human DU145 cells assessed as accumulation at S phase at 20 uM after 12 hrs by propidium iodide staining-based flow cytometric analysis (reference value: 44.93%); format: functional
DU-145 [15] = experiment: Cell cycle arrest in human DU145 cells assessed as accumulation at G0/G1 phase at 20 uM after 12 hrs by propidium iodide staining-based flow cytometric analysis (reference value: 40.91%); format: functional
DU-145 [16] = experiment: Cell cycle arrest in human DU145 cells assessed as accumulation at G2/M phase at 15 uM after 12 hrs by propidium iodide staining-based flow cytometric analysis (reference value: 10.97%); format: functional
DU-145 [17] = experiment: Cell cycle arrest in human DU145 cells assessed as accumulation at S phase at 15 uM after 12 hrs by propidium iodide staining-based flow cytometric analysis (reference value: 44.93%); format: functional
DU-145 [18] = experiment: Cell cycle arrest in human DU145 cells assessed as accumulation at G0/G1 phase at 15 uM after 12 hrs by propidium iodide staining-based flow cytometric analysis (reference value: 40.91%); format: functional
DU-145 [19] = experiment: Cell cycle arrest in human DU145 cells assessed as accumulation at G2/M phase at 5 uM after 12 hrs by propidium iodide staining-based flow cytometric analysis (reference value: 10.97%); format: functional
DU-145 [20] = experiment: Cell cycle arrest in human DU145 cells assessed as accumulation at S phase at 5 uM after 12 hrs by propidium iodide staining-based flow cytometric analysis (reference value: 44.93%); format: functional
DU-145 [21] = experiment: Cell cycle arrest in human DU145 cells assessed as accumulation at G0/G1 phase at 5 uM after 12 hrs by propidium iodide staining-based flow cytometric analysis (reference value: 40.91%); format: functional

| SMILES | pIC50 (PC-3 [1]) | pIC50 (PC-3 [2]) | pIC50 (PC-3 [3]) | inhibition [4] | pIC50 [5] | pIC50 (DU-145 [6]) | inhibition [7] [%] | inhibition [8] | further results |
| --- | --- | --- | --- | --- | --- | --- | --- | --- | --- |
| COc1cc(/C=C2\OC(=O)C(c3ccc(F)cc3)=C2c2ccc(S(C)(=O)=O)cc2)ccc1O | < 4.30 | < 4.30 | 4.97 | – | 4.75 | < 4.30 | – | 43.6% | – |
| COc1ccccc1/C=C1\OC(=O)C(c2ccccc2)=C1c1ccc(S(C)(=O)=O)cc1 | – | < 4.10 | < 4.05 | 71% | 5.52 | – | 72.6 | – | pIC50 [9]: 5.51 |
| CS(=O)(=O)c1ccc(C2=C(c3ccccc3Cl)C(=O)O/C2=C\c2cccc([N+](=O)[O-])c2)cc1 | – | < 4.30 | < 4.30 | 7.01% | 5.15 | – | 59.2 | – | – |
| CS(=O)(=O)c1ccc(C2=C(c3ccccc3Cl)C(=O)O/C2=C\c2ccccc2)cc1 | < 4.30 | < 4.30 | 5.26 | – | 5.14 | < 4.30 | – | 59.1% | – |
| CS(=O)(=O)c1ccc(C2=C(c3ccccc3Cl)C(=O)O/C2=C\c2ccc(Cl)cc2)cc1 | – | < 4.30 | < 4.30 | inactive | – | – | 32.7 | – | – |
| CS(=O)(=O)c1ccc(C2=C(c3ccc(F)cc3)C(=O)OC2)cc1 | – | < 4.30 | < 4.30 | 28.5% | 5.04 | – | – | 66.9% | – |
| COc1cc(/C=C2\OC(=O)C(c3ccc(F)cc3)=C2c2ccc(S(C)(=O)=O)cc2)cc(OC)c1OC | < 4.30 | < 4.30 | 4.59 | – | – | < 4.30 | 20.8 | – | – |
| COc1ccc(/C=C2\OC(=O)C(c3ccccc3Cl)=C2c2ccc(S(C)(=O)=O)cc2)cc1 | – | < 4.30 | < 4.30 | 61.2% | – | – | – | inactive | pIC50 [9]: 5.07 |

Second part, led by results:

| pIC50 (PC-3 [1]) | pIC50 (PC-3 [2]) | pIC50 (PC-3 [3]) | inhibition [4] | pIC50 [5] | pIC50 (DU-145 [6]) | inhibition [7] [%] | inhibition [8] | SMILES | further results |
| --- | --- | --- | --- | --- | --- | --- | --- | --- | --- |
| < 4.30 | 4.59 | 4.34 | inactive | 4.84 | < 4.30 | 44.2 | – | COc1ccccc1/C=C1\OC(=O)C(c2ccccc2Cl)=C1c1ccc(S(C)(=O)=O)cc1 | – |
| < 4.30 | 4.74 | 4.60 | inactive | 4.86 | < 4.30 | – | 45.6% | COc1ccccc1/C=C1\OC(=O)C(c2ccc(F)cc2)=C1c1ccc(S(C)(=O)=O)cc1 | – |
| – | < 4.30 | < 4.30 | 65.9% | – | – | – | 16.7% | COc1ccc(/C=C2\OC(=O)C(c3ccccc3)=C2c2ccc(S(C)(=O)=O)cc2)cc1 | pIC50 [9]: 5.09 |
| < 4.30 | 4.39 | 4.81 | 18.6% | – | < 4.30 | 24.1 | – | CC(C)=C1OC(=O)C(c2ccccc2Cl)=C1c1ccc(S(C)(=O)=O)cc1 | – |
| 4.70 | 5.29 | 5.29 | – | 4.92 | 4.60 | – | 43.3% | COC1(C)OC(=O)C(c2ccccc2Cl)=C1c1ccc(S(C)(=O)=O)cc1 (stereo not given) | Activity (DU-145 [10]): Active; Activity (DU-145 [11]): Active; Activity (DU-145 [12]): Dose-dependent effect; Activity (DU-145 [13]): 6.28%; Activity (DU-145 [14]): 27.26%; Activity (DU-145 [15]): 64.51%; Activity (DU-145 [16]): 7.53%; Activity (DU-145 [17]): 29.17%; Activity (DU-145 [18]): 60%; Activity (DU-145 [19]): 10.97%; Activity (DU-145 [20]): 43.24%; Activity (DU-145 [21]): 42.22% |
